PKA-R1A act = activates the PKA-R1A holoenzyme complex. P00514+P68181. PKA-R1A dissociation, Cy5-IP20 fluorescence polarization; scaled: DMSO 0%, 113 µM cGMP 100%. activation, % at 11.4 µM. 340,000 tested, 0.083% active;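 active means percent activation above the mean of all tested compounds plus 3 SD, cut at about 19% in these data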;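 further: higher means more PKAc released from R1A so a rise in polarization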
NTR1 agonist = activates human neurotensin receptor 1. NTR1-U2OS beta-arrestin-GFP spot imaging, agonist mode. activation, % at 20 µM. 330,000 tested, 0.17% active. AID 493036;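 active means activation at or above 40% of the spot to cytoplasm intensity ratio, with at least 20 cells analyzed; inconclusive means wells under 20 cells, flagged as cytotoxic or low count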;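 further: 0% = DMSO without peptide and 100% = 100 nM NTR1 peptide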
dFosB act = mouse delta FosB homodimer activation | purified delta FosB, TAMRA-CDK5 oligo fluorescence polarization; percent of positive-control signal above neutral wells | activation, % at 25 µM | P13346 | 340,000 tested, 0.99% active | AID 493131;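 active means mean activation above about 17%, with every replicate also reaching it, limit read from the data, passing the limit was not always enough; inconclusive means only one of the two conditions met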
PKA-R2B activ = activators of human PKA-R2B complex; P22694+P31323; PKA-R2B holoenzyme dissociation, Cy5-IP20 fluorescence polarization; R2B truncated from residue 108, S112A mutant; 0% DMSO only, 100% 113 µM cGMP; activation, % at 11.4 µM; 340,000 tested, 0.079% active;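 active means activation above a cutoff set at the mean over all compounds plus 3 SD, cut at about 18% in these data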;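 further: higher means more holoenzyme dissociation and a rise in polarization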
Target sequence (P31323 whole entry, looked up, other chains not shown, the tested form may be a part): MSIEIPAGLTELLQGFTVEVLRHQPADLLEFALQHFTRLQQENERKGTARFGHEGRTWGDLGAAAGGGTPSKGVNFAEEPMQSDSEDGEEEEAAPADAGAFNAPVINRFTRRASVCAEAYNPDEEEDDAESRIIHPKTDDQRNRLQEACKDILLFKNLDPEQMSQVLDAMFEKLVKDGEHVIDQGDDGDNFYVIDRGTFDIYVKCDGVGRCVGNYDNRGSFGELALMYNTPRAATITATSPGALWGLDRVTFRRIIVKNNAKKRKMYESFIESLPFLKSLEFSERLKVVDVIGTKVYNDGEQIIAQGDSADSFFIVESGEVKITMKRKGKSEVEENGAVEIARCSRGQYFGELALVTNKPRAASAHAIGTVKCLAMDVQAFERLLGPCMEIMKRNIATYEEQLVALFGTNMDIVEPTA
CAL PDZ FP-1 = human CAL PDZ-peptide interaction inhibition. 330,000 tested, 0.02% active. Q9HD26. AID 504414. purified CAL PDZ, TMR-peptide fluorescence polarization, 1 h. inhibition, % at 20 µM;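 active means highest replicate inhibition of at least 40%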;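 further: plate controls were DMSO neutral control wells for no effect and unlabeled competitor peptide control wells for full effect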
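Material: tagged CAL PDZ domain; buffer or medium: 25 mM sodium phosphate pH 7.4, 150 mM NaCl, TCEP, IgG, Thesit; compound dosing: single point, 20 µM; schedule: 1 h incubation at room temperature before polarization reading; measured by: FP readout, S and P plane fluorescence; read-out basis: percent inhibition from loss of millipolarization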
CAL PDZ FP-2 = inhibitors of human CAL PDZ peptide binding; purified CAL PDZ, TMR-peptide fluorescence polarization, 1 h; inhibition, % at 24.9 µM; 300,000 tested, 0.92% active; AID 602252;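 active means mean inhibition of at least 30% with at least half of replicates also reaching 30%; inconclusive means no clear call, values can overlap the other calls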;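 further: 0% = DMSO neutral control and 100% = excess unlabeled competitor peptide PRC23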
Numbers without * were called inactive; u = inconclusive; x = not tested or not shown; ! = not active in a repeat. In the library only some 2% were active in any assay of this set; here they are far more common.

SMILES	PKA-R1A act	NTR1 agonist	dFosB act	PKA-R2B activ	CAL PDZ FP-1	CAL PDZ FP-2
CNc1nc(NN)nc(Nc2ccccc2)n1	-1.0	-0.9	-1.0	-0.8	-2.2	58.2*
O=c1c(Cl)c(NCc2ccco2)cnn1C12CC3CC(CC(C3)C1)C2	10.6	1.0	-6.5	3.2	-0.7	4.0
O=C(COC(=O)/C=C/c1ccc(S(=O)(=O)N2CCOCC2)cc1)Nc1ccccc1F	-4.0	1.5	6.2	-5.6	-0.3	x
Cc1cccc(C(=O)NCC(=O)OCc2nc(N)nc(Nc3ccccc3C)n2)c1	3.0	-1.2	-5.3	4.9	-0.1	-2.9
COc1ccc(-n2nc(C(=O)NCC(=O)N3CCN(c4ccccc4F)CC3)c3ccccc3c2=O)cc1	-6.0	-0.6	-4.6	6.0	-0.7	72.8*
CN1CC(c2ccccc2)Oc2ccccc2C1=S (centres undefined)	-7.7	0.7	3.0	1.0	-0.1	66.6*
COC(=O)c1cc(S(=O)(=O)N(C)c2ccc(C)c(C)c2)c[nH]1	-6.9	-0.2	-4.2	-17.8	-1.9	-3.4
COc1ccccc1-c1ccc(SCc2ccc(F)cc2)nn1	1.5	2.3	-2.1	1.0	4.7	79.9*
COc1ccc(-n2c(=S)[nH]c3cc(C(=O)NCc4ccco4)ccc3c2=O)cc1OC	2.7	1.7	-1.6	-0.3	-1.2	-0.9
O=C1COc2ccc(C(=O)CSc3nnc(Cc4ccccc4)o3)cc2N1	-20.8	0.2	-0.9	-11.2	-4.4	3.1
O=C(c1ccccc1F)N1CCN(C(=O)C(c2ccccc2)c2ccccc2)CC1	3.6	0.5	-3.5	-10.1	-1.2	-2.9
CN(C)c1ccc(/C=C/c2cc[n+](C)cc2)cc1	2.0	-0.7	32.1*	6.0	-1.5	-22.8
Cc1cccc(/C=C/C(=O)c2ccc(NC3=NCCCS3)cc2)c1	-11.9	3.0	12.6	4.4	-2.8	-0.4
Cc1nnn(-c2nonc2N)c1C(=O)N/N=C/c1ccccc1O	3.2	0.1	104.0*	-5.4	-2.6	-0.8
COc1ccc(NC(=O)CSc2nnc(Cn3cnc4ccccc43)n2C)cc1	1.4	-1.1	-6.6	3.3	-2.0	-2.4
Cc1cc(NCCN2CCOCC2)n2nc(C)c(-c3ccccc3)c2n1	-12.7	1.0	-13.5	-11.0	x	5.9
CSc1cccc(CN2CCCC(C(=O)Nc3cccc(-n4cccn4)c3)C2)c1 (centres undefined)	-3.7	4.0	-6.6	2.7	-2.6	-7.2
COC(C[C@@H]1O[C@@H]1[C@H](O)[C@@H](C)OCc1ccccc1)OC	-3.1	-0.2	1.8	-10.9	-0.2	0.1
CCN(CC)CCN(C(=O)c1ccc2ncsc2c1)c1nc2cc3c(cc2s1)OCO3	-7.1	1.2	6.4	-7.8	-0.6	-3.4
COc1ncnc2c1N[C@@](C)(O)c1c(F)c(F)c(F)c(F)c1S2	3.6	0.0	3.9	-4.2	-1.3	46.4*
CC(=O)NC12CC3CC(C1)CC(C(=O)Nc1nc4ccc(F)cc4s1)(C3)C2	-0.3	-0.7	-15.7	-17.1	-4.2	-6.8
CN(C)CCNC(=O)c1sc2nc(-c3ccccc3)cc(C(F)(F)F)c2c1N	2.5	0.1	19.0*	2.9	1.2	-0.4
Cc1ccc(S(=O)(=O)Nc2c(C)n(C)n(-c3ccccc3)c2=O)cc1	-13.8	1.9	3.2	7.4	10.2	54.4*!
CN(C)c1ccc(C=c2c3ccccc3n3c2cc(-c2ccc(Cl)cc2)[n+]3C)cc1	10.1	x	49.8*	4.5	12.5	-17.0
COc1ccc(CCC(=O)Nc2ncc(C)s2)cc1OC	1.7	-0.8	1.8	-7.4	-0.8	50.5*
SMILES	PKA-R1A act	NTR1 agonist	dFosB act	PKA-R2B activ	CAL PDZ FP-1	CAL PDZ FP-2
COc1ccc(/C=C2\SC(=S)N(CC(=O)NC3CCS(=O)(=O)C3)C2=O)cc1 (centres undefined)	-1.7	-0.3	47.3*	0.7	-2.3	-4.1
Cc1c(C(=O)N2CCOCC2)sc(NC(=O)C(C)C)c1C#N	-5.0	-0.1	6.2	-7.4	-2.1	-3.4
CCOC(=O)c1sc(NC(=O)CC)nc1C	-1.5	-0.1	-4.9	9.5	-1.5	3.5
O=C(CCC(=O)c1ccccc1)Nc1ccccc1OC(F)F	-12.3	-0.6	8.6	-2.6	-1.2	32.5*
Cc1cc(NC2CCCC2)n2nc(C)c(-c3ccccc3)c2n1	-4.6	24.5	-0.1	-5.7	-0.8	31.9*
Cc1c(C(=O)NC2=NCCS2)cccc1[N+](=O)[O-]	0.1	1.7	2.8	-5.8	-0.1	2.8
CCOC(=O)C1NN=C(C(=O)c2ccccc2)C1c1ccc(OC)cc1 (centres undefined)	x	0.6	-3.8	x	-0.1	17.3
O=C(Nc1ccc(F)cc1)c1cccc(N2C(=O)C3C4CCC(C4)C3C2=O)c1 (centres undefined)	-6.7	-0.4	1.3	-1.7	-2.6	-3.5
CCN(C(=O)COC(=O)/C=C/c1ccc2c(c1)OCO2)c1c(N)n(Cc2ccccc2)c(=O)[nH]c1=O	-4.2	x	164.4*	-0.2	0.5	-2.8
CS(=O)(=O)N1CCC(Oc2ccccc2C(=O)N2CCC[C@H]2CO)CC1	-1.6	0.3	-0.4	3.3	0.9	-5.2
N#CCc1ccccc1C(=O)OCC(=O)N(Cc1ccccc1)Cc1ccccc1	2.9	0.6	-4.7	-5.3	1.5	0.7
CCOc1cc(C2NN=C(c3ccc(C)cc3)S2)ccc1O (centres undefined)	-6.2	x	-4.2	2.2	-1.4	2.9
COCC(=O)N(Cc1cc2ccccc2[nH]c1=O)c1ccc(OC)cc1	-3.0	1.8	-5.0	-7.3	-0.3	62.4*
O=C(COC(=O)Cc1ccc(S(=O)(=O)N2CCOCC2)s1)Nc1ccc(F)cc1F	-7.2	2.1	-4.3	-5.2	0.0	44.8*
O=C(O)c1cccc(Cn2c(Cl)c(/C=N/NC(=O)c3cc4ccccc4cc3O)sc2=O)c1	-9.3	1.0	3.5	7.9	x	46.7*
COC(=O)Cn1c(=NC(=O)c2nc3ccccc3s2)sc2cc(S(N)(=O)=O)ccc21	-7.1	3.6	u	-0.4	-1.2	-1.8
CC(=O)N1CCN(CCN2C(C)=CC(=C(C#N)C#N)C=C2C)CC1	-1.2	0.2	-0.5	6.4	-1.7	-5.0
CN(CC(=O)NC(=O)NCc1ccccc1)CC(=O)Nc1ccc(Cl)c(Cl)c1	8.3	4.0	-8.8	4.7	-2.0	-1.0
CN1CCN(C(=O)/C=C/c2ccc(C#N)cc2)CC1	0.6	1.6	0.7	3.4	-4.1	-2.7
COc1ccc(CSc2nnc(SCc3ccc([N+](=O)[O-])cc3)s2)cc1	18.6*	2.2	-4.9	13.5	0.7	-2.7
CCOc1cc(/C=C2\SC(N)=NC2=O)ccc1O	-0.1	0.8	-2.4	2.1	-2.5	-1.7

Bioassay records: PubChem, several laboratories
